Results on 17 compounds are retold here after ChEMBL document CHEMBL1147503, “Syntheses and structure-activity relationship studies of piperidine-substituted quinolones as nonpeptide gonadotropin releasing hormone antagonists” (Bioorg Med Chem Lett, 2004).

Data set [1] relates to CHO. In words: In vitro inhibitory concentration against GnRH-stimulated phosphatidyl inositol hydrolysis by cloned chinese hamster ovary cells stably expressing human GnRH receptor. Format: functional, cell-based. Conditions: Cricetulus griseus.
Data set [2] addresses T1, Gonadotropin-releasing hormone receptor (Homo sapiens, UniProt P30968).
T1 sequence (P30968 whole entry): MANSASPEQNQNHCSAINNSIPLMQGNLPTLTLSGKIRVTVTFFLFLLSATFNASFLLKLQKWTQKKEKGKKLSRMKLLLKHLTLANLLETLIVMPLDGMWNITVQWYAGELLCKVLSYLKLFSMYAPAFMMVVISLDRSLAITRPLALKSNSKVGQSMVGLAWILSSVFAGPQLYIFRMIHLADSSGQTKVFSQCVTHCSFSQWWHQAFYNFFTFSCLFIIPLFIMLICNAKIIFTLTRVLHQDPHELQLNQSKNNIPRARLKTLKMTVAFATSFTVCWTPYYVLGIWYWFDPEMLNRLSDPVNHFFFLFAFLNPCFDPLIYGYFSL
In words: Inhibitory concentration against binding of [125I]buserelin to human Gonadotropin-releasing hormone receptor. In a few lines:
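Competitive displacement of the GnRH receptor agonist radioligand [125I]buserelin from the human GnRH receptor, with 0.1% BSA present in the binding assay.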

Data set [3] addresses T2, Gonadotropin-releasing hormone receptor (Rattus norvegicus, UniProt P30969).
T2 sequence (P30969 whole entry): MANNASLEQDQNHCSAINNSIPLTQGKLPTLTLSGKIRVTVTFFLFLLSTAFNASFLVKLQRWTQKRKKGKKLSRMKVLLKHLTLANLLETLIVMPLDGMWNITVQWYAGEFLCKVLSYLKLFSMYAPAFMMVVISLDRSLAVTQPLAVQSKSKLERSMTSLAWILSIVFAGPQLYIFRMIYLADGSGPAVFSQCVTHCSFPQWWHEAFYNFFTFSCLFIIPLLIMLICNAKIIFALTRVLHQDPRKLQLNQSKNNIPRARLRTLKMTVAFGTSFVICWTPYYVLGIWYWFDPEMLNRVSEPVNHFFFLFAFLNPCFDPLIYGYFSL
In words: Inhibitory concentration against binding of rat Gonadotropin-releasing hormone receptor using [125I]buserelin.

The nature of data set [4]: Oral bioavailability in dog. Format: ADME, organism-based, Canis lupus familiaris. To be noted: in vivo.
Data set [5] is described as follows: Clearance rate in dog. The data set is classed as ADME, organism-based, Canis lupus familiaris. Conditions: in vivo, read-out: Clearance rate.
For data set [6], the target named is T3, Gonadotropin-releasing hormone receptor (Rattus norvegicus) (UniProt P30969).
T3 sequence (whole entry): T2 sequence (P30969 whole entry)
In words: Inhibitory activity against binding of rat Gonadotropin-releasing hormone receptor using [125I]buserelin at 10 uM.

As usually defined, the IC50 is the point on the concentration scale where inhibition reaches its midpoint. For the compound `Cc1cc(C)cc(-c2c(OCC[C@@H]3CCC[C@@H](C)N3)c3cc(C(=O)Nc4ccncn4)c(Cl)cc3[nH]c2=O)c1`, the IC50 in data set [1] stood at 11.5 nM; in data set [2], 0.5 nM. For `Cc1cc(C)cc(-c2c(OCC[C@@H]3CCC[C@H](C)N3)c3cc(C(=O)Nc4ccncn4)c(Cl)cc3[nH]c2=O)c1`, in that order: 8.7 nM and 0.5 nM. For `Cc1cc(C)cc(-c2c(OCC[C@@H]3CCC[C@H](CCCc4ccccc4)N3)c3cc([N+](=O)[O-])c(Cl)cc3[nH]c2=O)c1`, in data set [3], the IC50 worked out at 400 nM. One may read the bioavailability as the share of a dose that reaches the circulation, judged against a reference dose that is usually intravenous. A high value points to good availability. As usually defined, the clearance is the volume of plasma or blood freed of the substance per unit of time. Take `Cc1cc(-c2c(OCC[C@@H]3CCCC(C(F)(F)F)N3)c3cc(C(=O)Nc4ccncn4)c(Cl)cc3[nH]c2=O)cc(C)c1C` (stereo not given in full): the IC50 in data set [1] came to 18 nM; in data set [2] it was 2 nM. In data set [4], this compound registered a bioavailability of 14.6%. The clearance in data set [5] came to 21.6 mL/min/kg. On to `Cc1cc(C)cc(-c2c(O)nc3cc(Cl)c([N+](=O)[O-])cc3c2OCC[C@@H]2CCC[C@H](C)N2)c1`, for which, in data set [3], the IC50 worked out at 15 nM. Same read-out and setting: the value for `Cc1cc(C)cc(-c2c(O)nc3cc(Cl)c([N+](=O)[O-])cc3c2OCC[C@@H]2Cc3ccccc3CN2)c1` was 70 nM. Compound `Cc1cc(-c2c(O)nc3cc(Cl)c(C(=O)Nc4ccncn4)cc3c2OCC[C@@H]2CCCCN2)cc(C)c1C` came in with an IC50 in data set [1] of 2.2 nM. For the same compound, in data set [4], the bioavailability worked out at 4.4%. Also, the clearance in data set [5] came to 36.8 mL/min/kg. For the compound `Cc1cc(C)cc(-c2c(OCCC3CCC(C)CN3)c3cc([N+](=O)[O-])c(Cl)cc3[nH]c2=O)c1` (stereo not given), the IC50 in data set [3] is 63 nM. Same read-out and setting: the value for `Cc1cc(C)cc(-c2c(OCCC3NCCc4ccccc43)c3cc([N+](=O)[O-])c(Cl)cc3[nH]c2=O)c1` (stereo not given) was 750 nM.

By inhibition is commonly meant the percentage by which the read-out fell short of the control. The low end stands for a response near the control, the high end for a response far below the control. In turn, `Cc1cc(C)cc(-c2c(O)nc3cc(Cl)c([N+](=O)[O-])cc3c2OCCC2CCc3ccccc3N2)c1` (stereo not given) showed an inhibition in data set [6] of 85%. In data set [1], `Cc1cc(C)cc(-c2c(O)nc3cc(Cl)c(C(=O)Nc4ccncn4)cc3c2OCC[C@@H]2CCCCN2)c1` gave an IC50 of 5 nM.

With `CC[C@H]1CCC[C@@H](CCOc2c(-c3cc(C)cc(C)c3)c(O)nc3cc(Cl)c([N+](=O)[O-])cc23)N1`, the IC50 in data set [3] came out at 18 nM.

As to `Cc1cc(C)cc(-c2c(O)nc3cc(Cl)c([N+](=O)[O-])cc3c2OCCc2ccccn2)c1`, the inhibition in data set [6] amounted to 86%.

`Cc1cc(C)cc(-c2c(O)nc3cc(Cl)c([N+](=O)[O-])cc3c2OCCC2CCCCN2)c1` (single isomer, unassigned) displayed an IC50 in data set [3] of 10 nM. The compound `Cc1cc(C)cc(-c2c(O)nc3cc(Cl)c([N+](=O)[O-])cc3c2OCCC2NCCCC2C)c1` (stereo not given) had an IC50 in data set [3] of 45 nM. As for `CCC1CCC[C@@H](CCOc2c(-c3cc(C)cc(C)c3)c(=O)[nH]c3cc(Cl)c(C(=O)Nc4ccncn4)cc23)N1` (stereo not given in full), the IC50 in data set [2] was found to be 5.7 nM.

Take `Cc1cc(-c2c(OCC[C@@H]3CCC[C@H](C)N3)c3cc(C(=O)Nc4ccncn4)c(Cl)cc3[nH]c2=O)cc(C)c1C`: the IC50 in data set [1] came out at 9.8 nM; in data set [2], 0.6 nM.
